≈ marks a conversion by molar mass, not a printed value. Some results are limits rather than exact numbers.

A word on the MIC: it is the least concentration at which growth counts as inhibited. Low readings indicate greater potency, high ones weaker potency.

The subject of assay [1] is Mycobacterium tuberculosis. Briefly: Growth inhibition of Mycobacterium bovis BCG infected in PBMC assessed as decrease in [3H]-uridine incorporation at <= IC20 after 72 hrs by microbeta scintillation counting analysis. The format is functional, variant bovis BCG. An outline of the steps:
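PBMCs at 1.5x10^4/well; non-adherent cells are washed off after 24 h. Adherent monocytes are cultured 6 days, then infected with BCG at MOI 3 for 4 h and washed three times. Drugs are added at concentrations at or below the THP-1 IC20 for 72 h.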

In assay [2] the test system is Mycobacterium tuberculosis. Briefly: Antimycobacterial activity against Mycobacterium bovis BCG. The format is functional. The note with it: variant bovis BCG.

On to `O=C(NNCCCN1c2ccccc2CCc2ccccc21)c1ccncc1`, for which the “growth inhibition (GI)” value in assay [1] is more than 90%. Also, the MIC in assay [2] stood at 13.4 µM (≈ 5 µg/mL).

Take `CN(C)CCCN1c2ccccc2Sc2ccc(Cl)cc21` [CHLORPROMAZINE]: the “growth inhibition (GI)” value in assay [1] was determined as 40%. This compound yielded an MIC in assay [2] of 4 µM (≈ 1.28 µg/mL).

For the compound `O=C(NNCCCN1c2ccccc2Sc2ccccc21)c1ccncc1`, the “growth inhibition (GI)” value in assay [1] is more than 90%. The compound also registered a minimal inhibitory concentration (MIC) in assay [2] of 13.3 µM (≈ 5.01 µg/mL).

As to `O=C(NNCCCN1c2ccccc2Sc2ccc(Cl)cc21)c1ccccc1`, in assay [1], the “growth inhibition (GI)” value is on record as 40%. In assay [2], the minimum inhibitory concentration (MIC) amounted to 12.2 µM (≈ 5 µg/mL).

`O=C(NNCCCN1c2ccccc2Sc2ccccc21)c1ccccc1`: the “growth inhibition (GI)” value in assay [1] was 40%. In assay [2], the MIC came to 26.6 µM (≈ 9.99 µg/mL).

Consider `O=C(NNCCCN1c2ccccc2Sc2ccc(Cl)cc21)c1ccncc1`, for which the “growth inhibition (GI)” value in assay [1] is given as more than 90%. In addition, the minimal inhibitory concentration (MIC) in assay [2] is 2.44 µM (≈ 1 µg/mL).

As for `NNC(=O)c1ccncc1` [ISONIAZID], in assay [1], the “growth inhibition (GI)” value is more than 90%. In assay [2], this compound showed an MIC of 0.015 µM (≈ 0.00206 µg/mL).

For `O=C(NNCCCN1CCC(N2c3ccccc3Sc3ccc(Cl)cc32)CC1)c1ccncc1`, the “growth inhibition (GI)” value in assay [1] is listed as more than 90%. The same compound came in with a minimum inhibitory concentration (MIC) in assay [2] of 1 µM (≈ 0.494 µg/mL).

For the origin of these results see ChEMBL document CHEMBL4184228, “Reversed isoniazids: Design, synthesis and evaluation against Mycobacterium tuberculosis” (Bioorg Med Chem, 2018).
